Test: Toxicity liver stage against HepG2, at 10uM
Type: cell-based
Set-up: test concentration 10 uM, cell line HepG2-A16-CD81EGFP
Conditions: human, HepG2-A16-CD81EGFP cells; read-out: INHIBITION
Summary of the method: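 Uninfected HepG2-A16-CD81EGFP cells, 3 × 10^3 per well, 1536-well, plated on prespotted compound at 10 μM final, parasite-free screening media added to match infected plates; puromycin 10 μM positive, DMSO 0.5% negative; run in parallel with 48 h PbLuc assay at 37 °C, 5% CO2; viability by CellTiter-Glo luminescence, normalized to controls.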

Row | Compound | cytotoxicity at 10 µM [%]
1 | Fc1ccc(-c2noc(CN3CCC(c4cc[nH]n4)CC3)n2)cc1 | 18.4
2 | Cc1nn(-c2ccccn2)c(C)c1[C@@H]1C=C[C@@H](NC(=O)CCC(=O)O)C1 | 4.59
3 | O=C(CCCSc1ccc(NC(=O)C2CC2)nn1)NCC1CCCO1 (stereo not given) | -4.45
4 | Cc1cc(C(=O)NCC(Cc2cccc(F)c2)N2CCCCC2=O)no1 (stereo not given) | 2.68
5 | CC(C)S(=O)(=O)NCC(Cc1cccc(F)c1)N1CCNC1=O (stereo not given) | -1
6 | CC(=O)c1ccc(S(=O)(=O)NCC2CCN(c3cnccn3)CC2)cc1 | 0.723
7 | O=C(Cc1ccc(F)cc1)NCCNc1cc(N2CCCC2)cnn1 | -3.29
8 | O=C(NCCc1ccccn1)[C@@]12CCO[C@@H]1CCN(c1ncccn1)C2 | 4.26
9 | N#Cc1ccc2c(c1)CN(C(=O)C1CC=CC1)C2c1cnco1 (stereo not given) | -0.0499
10 | O=C(NC1CCCC1)NC1CCc2[nH]c(=O)ccc2C1 (stereo not given) | 7.91
11 | CS(=O)(=O)NCc1noc2c1CN(C(=O)c1ccsc1)CC2 | 7.86
12 | Cc1noc([C@@H]2CCO[C@@H]3CCN(C(=O)Cc4ccsc4)C[C@@H]32)n1 | 10.4
13 | COCC1CN(Cc2ccoc2)Cc2cn(CC3CCCC3)nc21 (stereo not given) | 4.32
14 | CN1CCc2c(C#N)c(NCCN3CCOCC3)n3cnnc3c2C1 | -2.84
15 | Cc1cc(C)cc(Nc2nc(C)cc(=O)n2CC(=O)NC(C)C)c1 | -7.3
16 | Cn1c(=O)n(C)c2cc(C3SCC(=O)Nc4ccsc43)ccc21 (stereo not given) | 4.49
17 | O=C([C@H]1C[C@H]2OCC[C@H]2N(C(=O)c2ccncc2)C1)N1CCCCO1 | -6.77
18 | O=C1CNc2ncnc(Nc3cnn(Cc4ccccc4)c3)c2N1 | 7.38
19 | O=C(c1cccc(-n2cnnc2)c1)N1C[C@@H](O)[C@H](N2CCOCC2)C1 | 2.26
20 | COCCNc1ccc(CC2CCCN(C3CCCC3)C2)nn1 (stereo not given) | 3.07
21 | CNC(=O)CCc1cc(C)nc(C2CCN(c3cnccn3)CC2)c1 | 1.31
22 | Cc1nc(N)cc(C2CN(C(=O)c3cscn3)CCO2)n1 (stereo not given) | 7.03

Row | Compound | cytotoxicity at 10 µM [%]
23 | c1cc(-c2cncc(C3CCNCC3)n2)n[nH]1 | 3.42
24 | O=C(c1ccc2c(c1)OCO2)N1CCC(C(=O)O)(c2ccccc2)CC1 | 7.33
25 | O=C1NC2(Cc3ccccc31)CN(CC1CCOCC1)C2 | 14
26 | Cc1cc(C2CCCN2C(=O)COc2ccc(CC#N)cc2)on1 (stereo not given) | -49.6
27 | CCN(Cc1cccc(C(N)=O)c1)c1ccccc1 | 2.91
28 | CCC(=O)NC(c1ccc(C)cc1)c1cccc(S(C)(=O)=O)c1 (stereo not given) | -7.62
29 | CCOc1ccc(NC(=O)NCCCN(C)S(C)(=O)=O)cc1C | 2.79
30 | Cc1noc(C)c1CS(=O)(=O)CC(=O)NCCc1ccccc1 | -5.83
31 | CC(C)n1nc2c(cc1=O)CN(c1nc3ccccc3s1)CC2 | -1.99
32 | Cc1cccc(C)c1NC(=O)CNC(C)Cc1ccsc1 (stereo not given) | -6.12
33 | CC(C)(C)OC(=O)N1CCC(NC2CC2)CC1 | -5.64
34 | CC(=O)N(Cc1ncc(C)o1)C1CCN(Cc2nnc(C3CC3)o2)C1 (stereo not given) | 5.08
35 | CC(C)n1c(C2CCCN(CC(=O)NC3CC3)C2)nc2ccccc21 (stereo not given) | -5.54
36 | CSC(C)(C)CNC(=O)NC1CCC1 | -7.32
37 | O=C(NC1CCN(c2cccc(OC(F)(F)F)c2)C1=O)C1CCC1 (stereo not given) | -3.11
38 | Clc1cnccc1N1CCCOCC1 | -0.625
39 | CSc1ccc(C(CNC(C)=O)N2CCc3sccc3C2)cc1 (stereo not given) | 6.84
40 | CCCc1n[nH]c(C2CN(C(=O)CCn3nc(C)cc3C)CCO2)n1 (stereo not given) | -11.9
41 | Cn1cc(Br)cc(NC(=O)CC(C)(C)C)c1=O | 5.82
42 | Cc1nn(C)c(C)c1CCC(=O)Nc1nnc(C2CC2)s1 | -10.1
43 | CCCS(=O)(=O)N(C)C(=O)CCc1ccsc1 | 0.321
44 | c1ccc(-n2nnnc2CNCc2ccc3c(c2)OCCO3)cc1 | 9.35

Row | Compound | cytotoxicity at 10 µM [%]
45 | CCC(C(=O)NCC1CCN(c2ccncc2)CC1)N(C)C (stereo not given) | 15
46 | Cc1ccc(N2CCC(NCc3cnc(C4CCC4)s3)CC2)nc1 | 6.75
47 | CC(=O)c1cccc(S(=O)(=O)N2CCC(c3n[nH]c(C)n3)CC2)c1 | -5.83
48 | COc1cncc(N2CCN(Cc3cccn3C)CC2)n1 | 6.09
49 | CN(CC1CCCC1)C(=O)c1cn(C)nc1-c1cccnc1 | -0.0402
50 | COc1cccc(CC2CCCN2CC(N)=O)c1 (stereo not given) | -55.6
51 | CN(Cc1ccc(OC(F)F)cc1)C(=O)CS(=O)(=O)c1ccc(Cl)cc1 | 5.19
52 | CCSc1cc(C(=O)NCc2ccccc2O)ccn1 | -3.81
53 | O=C(NCC1CC1)C1CN(C(=O)NC2CCCC2)Cc2cncn2C1 (stereo not given) | -106
54 | CS(=O)(=O)NCc1nnc2n1CCN(Cc1cccs1)C2 | -1.57
55 | O=C(Nc1ccccc1)c1cc2n(n1)CCCN(C(=O)N1CCCC1)C2 | -70.3
56 | O=C(c1cccc(Cl)c1)N1CC[C@@H](N2CCC(O)CC2)[C@H](O)C1 | -1.61
57 | CC(C)N(Cc1c[nH]nc1-c1ccc2c(c1)OCO2)Cc1nccn1C | -7.8
58 | CCOc1ncccc1-c1cc2c(cc1C(N)=O)OCO2 | -0.421
59 | O=C(Cn1cccn1)N1CCC(Cn2cc(-c3ccsc3)nn2)CC1 | -0.554
60 | CC(=O)N[C@@H]1Cc2ccccc2[C@H]1Nc1cc(C2CC2)ncn1 | -45.2
61 | CC(Cn1cccn1)n1cnc2ccc(F)cc2c1=O (stereo not given) | 0.956
62 | CCc1ccc(CN(C)Cc2nc(-c3cnccn3)no2)nc1 | 3.57
63 | Cn1ncc2c(N3CCS(=O)(=O)CC3)nc(-c3cccnc3)nc21 | 4.38
64 | CCc1nnc(CN(C)Cc2cccc(C(=O)Nc3ccnn3C)c2)o1 | -3.7
65 | COC[C@@]12CC[C@@H](N3CCOCC3)C[C@H]1CCN(c1ncccc1F)C2 | -3.47
66 | COCC(Nc1nc(N(C)C)nc2c1CCNCC2)c1ccccn1 (stereo not given) | 1.58

Row | Compound | cytotoxicity at 10 µM [%]
67 | CCCn1cnnc1CNC1CCSC1 (stereo not given) | -1.1
68 | CS(=O)(=O)N1CCC(Oc2ccc(C(=O)NCC3CCC3)cc2Cl)CC1 | 12
69 | CSc1ccc(C(C(=O)O)N2CCCC2)cc1 (stereo not given) | 1.16
70 | CNC(=O)C1(N(C)CCc2ccccc2)Cc2ccccc2C1 | 11.5
71 | Cc1cc(NCCCc2c(C)noc2C)nc(N)n1 | 12
72 | c1ccc(CCCn2cc(-c3nc(CN4CCOCC4)no3)nn2)cc1 | 2.14
73 | Cc1ccc(C(=O)N2CCC3(CC2)c2ccccc2[C@@H](N)[C@@H]3O)cc1F | -0.685
74 | O=C(O)c1ccnc(-c2ccnc(COc3cccc(F)c3)n2)c1 | -2.31
75 | CNc1nc(C(=O)N2CCN(c3cc(C)nc(C)c3)CC2)cs1 | 3.78
76 | Cc1cc2cc(C(=O)N3CCN(CCO)[C@@H]4CS(=O)(=O)C[C@@H]43)ccc2o1 | -0.357
77 | CC1CCN(CC2(O)CCCN(Cc3cccc(F)c3F)C2=O)CC1 (stereo not given) | 0.801
78 | Cc1nc2ccc(S(=O)(=O)Nc3c(C)nn(CC(=O)O)c3C)cc2s1 | -2.83
79 | CNc1cc(C)nc(N2CCC3(CC2)[C@H](O)C[C@@H]3OC)n1 | -6.72
80 | CN(C)Cc1cn(CC2CCCN(c3nccc4occc34)C2)nn1 (stereo not given) | -9.67
81 | CCC(C(=O)NCc1cccnc1)N(c1cccc(C)c1)S(C)(=O)=O (stereo not given) | 2.57
82 | Cc1cc(C)nc(N2CCC(NCCSc3nnnn3C)CC2)n1 | -6.88
83 | COCC(=O)NCc1cccnc1-n1cnc2ccccc21 | -2.8
84 | Cc1cc(N2CCN(Cc3ccc(C)o3)CC2)cc(C)n1 | -6.61
85 | CC(C)C(NC(=O)Nc1ccccn1)c1cccs1 (stereo not given) | 2.27
86 | COc1ccc(-c2nc(C(=O)NCC3CCOC3)cs2)cc1OC (stereo not given) | 2.39
87 | CCOc1ccnc(N2CCN(C(=O)c3ccncc3)CC2)n1 | -4.6
88 | O=C(CCC1CCCO1)NCc1ccccc1Cn1cncn1 (stereo not given) | -4.05

Row | Compound | cytotoxicity at 10 µM [%]
89 | Cc1noc(C(C)N2CCN(Cc3ccco3)CC2)n1 (stereo not given) | -3.37
90 | CN(Cc1cnn(C)c1)C(=O)NCc1cc(Br)cs1 | -10.1
91 | CCn1cc(NC(=O)NCC(c2ccc(OC)cc2)N(C)C)cn1 (stereo not given) | -2.4
92 | O=S(=O)(NCc1ccccc1Cn1cncn1)N1CCCCCC1 | 0.512
93 | Cc1cc(C)c(CNC(=O)N2CCCC2c2ccc(F)cc2)c(=O)[nH]1 (stereo not given) | 1.38
94 | COC(=O)c1cccc(C(=O)NCc2ccc3c(c2)CCCN3C)c1 | -11.7
95 | CN(Cc1ccsc1)C(=O)c1cccc(S(=O)(=O)NC(C)(C)C)c1 | -8.03
96 | CN(C)C(CNC(=O)c1cc2c([nH]c1=O)CCCC2=O)c1ccsc1 (stereo not given) | -1.96
97 | Cc1ccccc1-n1ncc(C(=O)N2CCCC2c2cnn(C)c2)c1C (stereo not given) | -4.84
98 | NC(=O)CN1CCC(NC(=O)Nc2nccs2)CC1 | -5.9
99 | CCc1nnc2n1CCN(Cc1csc(-c3ccc(C)o3)n1)C2 | -1.5
100 | Cc1nc(Nc2cnccn2)cc(C2CCCN2)n1 (stereo not given) | -9.46
101 | COc1ccc(CNC(=O)N2CCN(CC(O)C3CC3)CC2)cc1 (stereo not given) | 7.11
102 | Cn1cc(N2C[C@@H]3CN(Cc4ccccn4)C[C@@H]3C2=O)cn1 | -95.6
103 | Cc1cnccc1-c1cnn(CCNC(=O)c2ccccn2)c1C1CC1 | 56.3
104 | Cc1cc(N(C)C)nc(C2CCNC2)n1 (stereo not given) | 0.812
105 | O=C(C1=CCCC1)N1CCC[C@]2(C[C@@H](OCc3ccccn3)CO2)C1 | 9.79
106 | Cn1cccc1C(=O)N[C@H]1CN(Cc2ccoc2)[C@@H]2CCCO[C@H]12 | -88.7
107 | COc1ccc(CN2C[C@@H](OCc3ccccn3)[C@H]3COC[C@H]32)cc1 | 3.63
108 | Cc1ccc(CN2CCc3ncnc(C4CC4)c3CC2)s1 | 4.63
109 | Cc1noc(C)c1CN1CC[C@@H]2O[C@H](COCC3CC3)CC[C@@H]21 | 5.65
110 | O=C(CC1[C@H]2CN(C(=O)c3cccnc3)C[C@@H]12)Nc1cccnc1 (stereo not given in full) | 7.37

— ChEMBL document CHEMBL4513216, “Probing the Open Global Health Chemical Diversity Library for Multistage-Active Starting Points for Next-Generation Antimalarials” (ACS Infect Dis, 2020)
